Legend:
[1] = species on record: Cavia porcellus; assay: Anticholinergic activity was measured by the guinea pig ileum test.; format: functional; conditions: for Kb: Cavia porcellus, Ileum, read-out: pA2 (converted)
Method in brief: (§1)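 Guinea pig whole ileum strips in McEwan's solution, gassed with O2/CO2 95:5, 37 °C organ bath, 1 g tension. Cumulative acetylcholine concentration-response curves were run to constancy, then repeated after 15–20 min equilibration with increasing antagonist concentrations. Mean curves gave dose ratios, from which competitive antagonism and pA2 were derived.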

[2] = species on record: Cavia porcellus; assay: Antihistamine activity was measured by the guinea pig ileum test.; format: functional; conditions: for Kb: Cavia porcellus, Ileum, read-out: pA2 (converted)
Method in brief: (§2)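 Guinea pig ileum strips, McEwan's solution, Carbogen, 37 °C, 1 g tension. Cumulative histamine concentration-response curves were recorded before and after 15–20 min equilibration with rising antagonist concentrations. pA2 came from dose ratios of mean curves.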

[3] = Cholinergic potency was expressed in terms of relative activity vs acetylcholine; c = NA means no activity found at the doses used.; format: functional
[4] = tested on: Felis catus; assay: acetylcholine antagonist effect of compound on cat blood pressure at concentration 5.7*10e-8 mol/kg in 1 min; format: functional
Method in brief: (§3)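 Adult cats under ip α-chloralose (80 mg/kg) plus pentobarbitone (6 mg/kg), bilaterally vagotomized and artificially respired. Carotid blood pressure was recorded. An iv acetylcholine dose giving 70–80% of maximal vasodepressor response was used. After iv test drug, acetylcholine responses were checked at 1 min and then every 2–3 min and expressed as % of control. Doses were given in mol/kg, escalating after recovery.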

[5] = species on record: Felis catus; assay: acetylcholine antagonist effect of compound on cat blood pressure at concentration 5.7*10e-7 in 1 min; format: functional; method in brief: as §3
[6] = species on record: Felis catus; assay: acetylcholine antagonist effect of compound on cat blood pressure at concentration 5.7*10e-7 in 12 min; format: functional; method in brief: as §3
[7] = species on record: Felis catus; assay: acetylcholine antagonist effect of compound on cat blood pressure at concentration 5.7*10e-7 in 22 min; format: functional; method in brief: as §3
[8] = species on record: Felis catus; assay: acetylcholine antagonist effect of compound on cat blood pressure at concentration 5.7*10e-8 in 9 min; format: functional
Method in brief: (§4)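 Adult cats anesthetized ip with α-chloralose (80 mg/kg) plus sodium pentobarbitone (6 mg/kg), bilaterally vagotomized, artificially respired. Carotid arterial pressure recorded. Drugs given iv via brachial vein. Acetylcholine dose giving 70-80% of maximal vasodepressor response used throughout. Test drug injected, acetylcholine response checked 1 min later, then every ~2-3 min. Value is % of control vasodepressor response to acetylcholine.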

[9] = species on record: Felis catus; assay: acetylcholine antagonist effect of compound on cat blood pressure at concentration 5.7*10e-8 in 7 min; format: functional; method in brief: as §4
[10] = species on record: Felis catus; assay: acetylcholine antagonist effect of compound on cat blood pressure at concentration 5.7*10e-8 in 3 min; format: functional; method in brief: as §3
[11] = species on record: Felis catus; assay: acetylcholine antagonist effect of compound on cat blood pressure at concentration 5.7*10e-7 in 31 min; format: functional; method in brief: as §3
[12] = species on record: Felis catus; assay: acetylcholine antagonist effect of compound on cat blood pressure at concentration 5.7*10e-7 in 15 min; format: functional; method in brief: as §3
[13] = The hydrolytic kinetics expressed as Kobs was measured at 7.4 pH at 37 degree C; format: ADME; conditions: pH 7.4
Method in brief: (§5)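 Chemical hydrolysis in 0.5 M potassium phosphate, pH 7.4, 37 °C. Rate was followed by appearance of the acid product or loss of the quaternary salt. Where salt contained amine hydrochloride, initial concentration was taken from final acid after complete hydrolysis. Half-life was estimated from both where resolved.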

[14] = species on record: Felis catus; assay: acetylcholine antagonist effect of compound on cat blood pressure at concentration 5.7*10e-7 in 6 min; format: functional; method in brief: as §3
[15] = species on record: Felis catus; assay: acetylcholine antagonist effect of compound on cat blood pressure at concentration 5.7*10e-7 in 18 min; format: functional; method in brief: as §3
[16] = species on record: Felis catus; assay: acetylcholine antagonist effect of compound on cat blood pressure at concentration 5.7*10e-7 in 3 min; format: functional; method in brief: as §3
[17] = species on record: Cavia porcellus; assay: Anticholinergic activity was measured by the guinea pig ileum test; format: functional; conditions: read-out: pA2 (converted); method in brief: as §1
[18] = species on record: Felis catus; assay: acetylcholine antagonist effect of compound on cat blood pressure at concentration 5.7*10e-7 in 27 min; format: functional; method in brief: as §3
[19] = Half life period was measured at 7.4 pH from d[acid]/dt.; format: ADME; conditions: pH 7.4; method in brief: as §5
[20] = species on record: Felis catus; assay: acetylcholine antagonist effect of compound on cat blood pressure at concentration 5.7*10e-8 in 5 min; format: functional; method in brief: as §4
[21] = species on record: Felis catus; assay: acetylcholine antagonist effect of compound on cat blood pressure at concentration 5.7*10e-7 in 37 min; format: functional; method in brief: as §3
[22] = species on record: Felis catus; assay: acetylcholine antagonist effect of compound on cat blood pressure at concentration 5.7*10e-8 in 23 min; format: functional; method in brief: as §3
[23] = species on record: Felis catus; assay: acetylcholine antagonist effect of compound on cat blood pressure at concentration 5.7*10e-9 in 4 min; format: functional; method in brief: as §4
[24] = species on record: Cavia porcellus; assay: Anticholinergic activity was measured by the guinea pig ileum test; c = NA means no activity found at the doses used; format: functional; conditions: read-out: pA2 (converted); method in brief: as §1
[25] = species on record: Felis catus; assay: acetylcholine antagonist effect of compound on cat blood pressure at concentration 5.7*10e-8 in 18 min; format: functional; method in brief: as §3
[26] = species on record: Felis catus; assay: acetylcholine antagonist effect of compound on cat blood pressure at concentration 5.4*10e-8 in 28 min
[27] = The hydrolytic kinetics expressed as Kobs was measured at 9.4 pH at 36 degree C; format: ADME; conditions: pH 9.4
Method in brief: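 Hydrolysis in 0.1 M sodium carbonate-bicarbonate, pH 9.4, ionic strength 0.5 (NaCl added), 36 °C. Kobsd was followed from the rate of acid formation.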

[28] = species on record: Felis catus; assay: acetylcholine antagonist effect of compound on cat blood pressure at concentration 5.7*10e-9 in 1 min; format: functional; method in brief: as §4
[29] = species on record: Cavia porcellus; assay: Antihistamine activity was measured by the guinea pig ileum test; c = NA means no activity found at the doses used; format: functional; method in brief: as §2
[30] = species on record: Canis familiaris; assay: The hydrolytic kinetics expressed as Kobs was measured in dog plasma at 37 degree C; format: ADME, Canis lupus familiaris
Method in brief: (§6)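 Fresh dog blood was centrifuged and the upper layer filtered through 0.8 and 0.2 µm membranes. 2 mL plasma samples with gentisic acid internal standard were incubated. 5 µL aliquots taken at intervals were assayed against acid standard curves in methanol. Rates came from acid appearance or quaternary salt loss.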

[31] = species on record: Felis catus; assay: acetylcholine antagonist effect of compound on cat blood pressure at concentration 5.7*10e-8 in 13 min; format: functional; method in brief: as §3
[32] = species on record: Felis catus; assay: acetylcholine antagonist effect of compound on cat blood pressure at concentration 5.4*10e-8 in 2 min
[33] = species on record: Canis familiaris; assay: The hydrolytic kinetics expressed as Kobs was measured in dog plasma at 36 degree C; format: ADME, Canis lupus familiaris; method in brief: as §6
[34] = species on record: Felis catus; assay: acetylcholine antagonist effect of compound on cat blood pressure at concentration 5.7*10e-9 in 7 min; format: functional; method in brief: as §4
[35] = Half life period was measured at 37 degree C in dog plasma from d[quant]/dt.; format: ADME, Canis lupus familiaris; method in brief: as §6
[36] = species on record: Felis catus; assay: acetylcholine antagonist effect of compound on cat blood pressure at concentration 5.4*10e-8 in 44 min
[37] = species on record: Felis catus; assay: acetylcholine antagonist effect of compound on cat blood pressure at concentration 5.7*10e-9 in 2 min; format: functional; method in brief: as §4
[38] = species on record: Felis catus; assay: acetylcholine antagonist effect of compound on cat blood pressure at concentration 5.4*10e-8 in 33 min
[39] = species on record: Felis catus; assay: acetylcholine antagonist effect of compound on cat blood pressure at concentration 5.4*10e-8 in 38 min
[40] = Cholinergic potency was expressed in terms of relative activity vs acetylcholine.; format: functional
[41] = species on record: Cavia porcellus; assay: Anticholinergic activity was measured by the guinea pig ileum test; c = NA means no activity found at the doses used.; format: functional; method in brief: as §1
[42] = species on record: Cavia porcellus; assay: Antihistamine activity was measured by the guinea pig ileum test; c = NA means no activity found at the doses used.; format: functional; method in brief: as §2

C[N+]1(COC(=O)C23CC4CC(CC(C4)C2)C3)CCCC1
Kb [1]: 126 nM

Cn1cc[n+](COC(=O)C23CC4CC(CC(C4)C2)C3)c1
Kb [1]: 2000 nM
Kb [2]: 5010 nM
Activity [3]: No activity

CC[N+](CC)(CC)COC(=O)C(c1ccccc1)C1CCCC1.[Cl-] (stereo unspecified)
Response [4]: 0%
Response [5]: 0%
Response [6]: 18%
Response [7]: 65%
Response [8]: 100%
Response [9]: 82%
Response [10]: 18%
Response [11]: 95%
Response [12]: 36%
K obs [13]: 0.000361 min⁻¹
Response [14]: 0%
Response [15]: 55%
Response [16]: 0%
Kb [17]: 7.94 nM
Response [18]: 73%
half-life [19]: 32 h
Response [20]: 55%
Response [21]: 100%

C[N+]1(COC(=O)C(c2ccccc2)C2CCCC2)CCCC1.[Cl-] (stereo unspecified)
Response [22]: 63%
Response [4]: 0%
Response [23]: 67%
Kb [24]: 3.98 nM
Response [25]: 63%
Response [26]: 69%
K obs [27]: 0.139 min⁻¹
Response [28]: 0%
Response [8]: 0%
pA2 [29]: No activity
K obs [30]: 0.00168 min⁻¹
Response [31]: 31%
Response [32]: 0%
K obs [33]: 0.00144 min⁻¹
Response [34]: 100%
half-life [35]: 6.5 h
Response [36]: 88%
Response [37]: 0%
K obs [13]: 0.000578 min⁻¹
Response [38]: 81%
Response [39]: 88%
half-life [19]: 20 h
Response [20]: 0%
Activity [40]: No activity

Cn1cc[n+](COC(=O)C(c2ccccc2)C2CCCC2)c1 (stereo unspecified)
Kb [1]: 15.8 nM
Kb [2]: 501 nM

CC[N+](CC)(CC)COC(=O)C(c1ccccc1)C1CCCC1 (stereo unspecified) [listing 1 of 2 here]
Kb [1]: 3.16 nM
Kb [2]: 50.1 nM

CC(=O)OC1C[N+]2(COC(=O)C(c3ccccc3)C3CCCC3)CCC1CC2.[Cl-] (stereo unspecified)
pA2 [1]: 8.6
pA2 [2]: 5.7

CC[N+](CC)(COC(=O)C(C)(C)C)CC(=O)Nc1c(C)cccc1C
pA2 [41]: No activity
Activity [40]: 1

CC[N+](CC)(CC)COC(C)=O
pA2 [41]: No activity

C[N+]1(COC(=O)C2(c3ccccc3)CC2)CCCC1.[Cl-]
pA2 [42]: No activity
Kb [1]: 1580 nM
K obs [13]: 0.00068 min⁻¹
half-life [19]: 17 h

CC[N+](CC)(CC)COC(=O)C1(c2ccccc2)CC1.[Cl-]
K obs [13]: 0.00055 min⁻¹
pA2 [41]: No activity
half-life [19]: 21 h

CCC(C)C(=O)OC[N+]12CCC(CC1)C(OC(C)=O)C2 (stereo unspecified)
pA2 [41]: No activity
Activity [40]: 1

CC[N+](CC)(CC)COC(=O)C(c1ccccc1)C1CCCC1 (stereo unspecified) [listing 2 of 2 here]
pA2 [42]: No activity
Activity [3]: No activity

From ChEMBL document CHEMBL1121584, “Soft drugs. 3. A new class of anticholinergic agents” (J Med Chem, 1980)
